{"source": "ChEMBL document CHEMBL2390908", "about": "“Mapping the Vif-A3G interaction using peptide arrays: a basis for anti-HIV lead peptides” (Bioorg Med Chem, 2013)", "key": {"[1]": {"system": "Human immunodeficiency virus 1", "test": "Binding affinity to full length N-terminal His6-tagged HIV1 HXB2 Vif expressed in Escherichia coli MC-1061 after overnight incubation by chemiluminescence assay", "outline": "(§1)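 Immobilized peptide arrays blocked 4 h in 3.5% milk in 50 mM Tris-HCl pH 8, 150 mM NaCl, 1% Tween 20, then probed overnight at 4 °C with purified His-tagged protein in that buffer (full-length Vif 2 μM final; Vif CTD 7 μM final). Detection used anti-Vif mAb, HRP goat anti-mouse and chemiluminescence. Two experiments, duplicate arrays per slide.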"}, "[2]": {"system": "Human immunodeficiency virus 1", "test": "Binding affinity to N-terminal His6-tagged HIV1 HXB2 Vif CTD (141 to 192 amino acids) expressed in Escherichia coli MC-1061 after overnight incubation by chemiluminescence assay", "outline": "as §1"}, "293T": {"system": "293T", "test": "Binding affinity to HIV1 Vif expressed in human 293T cells assessed as inhibition of A3G degradation at 100 uM after 24 hrs by Western blot analysis", "format": "cell-based", "conditions": "Human immunodeficiency virus 1", "outline": "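293T cells co-transfected by calcium phosphate with Myc/His6-tagged A3G and HVif vectors (empty pcDNA3.1 in place of Vif as control). Medium replaced 8 h post-transfection, peptides added at 100 μM for a further 24 h. Lysates immunoblotted with anti-Myc (A3G) and anti-Vif antibodies. A3G bands quantified densitometrically, with A3G intensity in the no-Vif control set to 100%.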"}, "H9": {"system": "H9", "test": "Cytotoxicity against human H9 cells at 50 to 100 uM after 2 hrs", "format": "cell-based", "conditions": "h9, 2 h"}, "[3]": {"system": "Human immunodeficiency virus 1", "test": "Antiviral activity against HIV1 infected in human H9 cells assessed as inhibition of viral propagation at 50 to 100 uM incubated for 2 hrs prior to infection measured on day 7 to 9 by MAGI assay", "format": "functional, organism-based", "outline": "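H9 cells, which express endogenous A3G, pretreated 2 h with peptides at 50 and 100 μM, then infected with wt HIV-1 HXBII at MOI 0.05. Media collected on days 5, 7 and 9 post-infection, and released-virus infectivity titered by MAGI assay.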"}}, "note": "Calls of active or inactive are those of the source. The calls are words filed in the database; no cut-off is given here."}
{"substance": "H-AGAKISIMTYSEFKH-OH", "values": [{"measurement": "Activity", "setting": "[1]", "result": "Active"}, {"measurement": "Activity", "setting": "[2]", "result": "inactive"}]}
{"substance": "H-DGPRATMKIMNYDEF-OH", "values": [{"measurement": "Activity", "setting": "[1]", "result": "Active"}, {"measurement": "Activity", "setting": "[2]", "result": "Active"}]}
{"substance": "H-HQGCPFQPWDGLDEH-OH", "values": [{"measurement": "Activity", "setting": "[1]", "result": "Active"}, {"measurement": "Activity", "setting": "[2]", "result": "inactive"}]}
{"substance": "H-LDVIPFWKLDLDQDY-OH", "values": [{"measurement": "Activity", "setting": "[1]", "result": "Active"}, {"measurement": "inhibition", "setting": "293T", "result": "Active"}, {"measurement": "Activity", "setting": "[2]", "result": "Active"}, {"measurement": "Activity", "setting": "H9", "result": "Non-toxic"}, {"measurement": "inhibition", "setting": "[3]", "result": "inactive"}]}
{"substance": "H-MRFFHWFSKWRKLHR-OH", "values": [{"measurement": "Activity", "setting": "[1]", "result": "Active"}, {"measurement": "Activity", "setting": "[2]", "result": "Active"}]}
{"substance": "H-NTVWLCYEVKTKGPS-OH", "values": [{"measurement": "Activity", "setting": "[1]", "result": "Active"}, {"measurement": "Activity", "setting": "[2]", "result": "Active"}]}
{"substance": "H-QEMAKFISKNKHVSL-OH", "values": [{"measurement": "Activity", "setting": "[1]", "result": "Active"}, {"measurement": "Activity", "setting": "[2]", "result": "Active"}]}
{"substance": "H-TFLAEDPKVTLTIFV-OH", "values": [{"measurement": "Activity", "setting": "[1]", "result": "Active"}, {"measurement": "Activity", "setting": "[2]", "result": "Active"}]}
{"substance": "H-WVRGRHETYLCYEVE-OH", "values": [{"measurement": "Activity", "setting": "[1]", "result": "Active"}, {"measurement": "inhibition", "setting": "293T", "result": "Active"}, {"measurement": "Activity", "setting": "[2]", "result": "Active"}, {"measurement": "Activity", "setting": "H9", "result": "Non-toxic"}, {"measurement": "inhibition", "setting": "[3]", "result": "Active"}]}
{"substance": "H-YSQRELFEPWNNLPK-OH", "values": [{"measurement": "Activity", "setting": "[1]", "result": "Active"}, {"measurement": "Activity", "setting": "[2]", "result": "Active"}]}
